Assay results: ChEMBL document CHEMBL3817814, “Development and Characterization of a Potent Free Fatty Acid Receptor 1 (FFA1) Fluorescent Tracer” (J Med Chem, 2016)

Legend:
[1] = molecular target: T1, Free fatty acid receptor 1 (Homo sapiens, UniProt O14842); experiment: Agonist activity at human C-terminal eYFP-tagged FFA1 receptor expressed in HEK-293 cells assessed as beta-arrestin2 recruitment incubated for 5 mins by BRET assay relative to TUG-770; type: cell-based; conditions: HEK293
[2] = molecular target: T1, Free fatty acid receptor 1; experiment: Agonist activity at eYFP-tagged FFA1 receptor (unknown origin) expressed in human Flp-In T-REX-293 cells measured for 90 secs by Fura-2 AM dye based calcium mobilization assay; type: functional, cell-based
Method in brief: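 Flp-In T-REx 293 cells with doxycycline-inducible FFA1-eYFP were plated 50,000/well and induced with 100 ng/ml doxycycline 24 h before assay. Cells were Fura-2 AM loaded 45 min, washed three times and kept 15 min in HBSS. […] Mean ± S.E.M., n=3.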

[3] = molecular target: T1, Free fatty acid receptor 1; experiment: Binding affinity to N-terminal NLUC-tagged FFA1 receptor (unknown origin) expressed in human Flp-In T-REX-293 cell membrane coexpressing mGluR5 incubated for 1 hr by equilibrium BRET assay; type: cell membranes
Method in brief: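 Membranes from NLUC-FFA1 Flp-In T-REx 293 cells (induced 24 h, 100 ng/ml doxycycline) were used at 5 µg protein/well in 50 mM HEPES, 100 mM NaCl, 10 mM CaCl2, 10 mM MgCl2. Varying tracer concentrations, up to 100 nM, were incubated 1 h at 25 °C, with 10 µM unlabeled agonist defining non-specific binding. Nano-Glo (1:800 final) was added, then 460/545 nm emission read after 5 min. Kd came from saturation fits.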

[4] = molecular target: T1, Free fatty acid receptor 1; experiment: Binding affinity to N-terminal NLUC-tagged FFA1 receptor (unknown origin) expressed in human Flp-In T-REX-293 cell membrane coexpressing mGluR5 preincubated for 5 mins followed by TUG-905 addition measured after 15 mins by kinetic BRET assay; type: cell membranes
Method in brief: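 Membranes (2.5 µg protein/well) were pre-incubated 5 min at 25 °C with Nano-Glo (1:800 final), and 460/545 nm emission was read every 20 s at 25 °C. After 60 s, tracer (100 nM final) was injected; 5 min later 10 µM unlabeled agonist was injected and reading continued 15 min. Non-specific signal from wells pre-dosed with unlabeled agonist was subtracted, giving koff and kon.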

[5] = molecular target: T1, Free fatty acid receptor 1; experiment: Displacement of 3-(2-Fluoro-4-((2'-methyl-4'-(2-(2-((7-nitrobenzo[c][1,2,5]-oxadiazol-4-yl)amino)ethoxy)ethoxy)-[1,1'-biphenyl]-3-yl)-methoxy)phenyl)propanoic acid from N-terminal NLUC-tagged FFA1 receptor (unknown origin) expressed in human Flp-In T-REX-293 cell membrane coexpressing mGluR5 incubated for 1 hr by equilibrium BRET assay; type: cell membranes
[6] = molecular target: T1, Free fatty acid receptor 1; experiment: Agonist activity at human C-terminal eYFP-tagged FFA1 receptor expressed in HEK-293 cells assessed as beta-arrestin2 recruitment incubated for 5 mins by BRET assay; type: cell-based, HEK293
[7] = molecular target: T1, Free fatty acid receptor 1; experiment: Agonist activity at FFA1 receptor (unknown origin) expressed in human […] cells measured for 90 secs by Fura-2 AM dye based calcium mobilization assay; type: functional, cell-based
Method in brief: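 N1-FFA1 cells constitutively expressing untagged FFA1 were plated 24 h before the assay. They were loaded with Fura-2 AM for 45 min, washed three times, and held 15 min in HBSS. Fura-2 emission at 510 nm (340 or 380 nm excitation) was read before and for 90 s after compound addition. The peak 340/380 ratio gave concentration-response curves for potency.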

[8] = molecular target: T1, Free fatty acid receptor 1; experiment: Agonist activity at FFA1 receptor (unknown origin) expressed in human […] cells measured for 90 secs by Fura-2 AM dye based calcium mobilization assay relative to TUG-770; type: functional, cell-based
Method in brief: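 Untagged FFA1 constitutively expressed in N1-FFA1 cells, plated 15,000/well 24 h ahead. Cells loaded 45 min with Fura-2 AM, washed three times, then held 15 min in HBSS. Emission at 510 nm from 340/380 nm excitation was recorded before and for 90 s after compound addition. The peak 340/380 ratio gave concentration-response curves.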

T1 sequence (O14842 whole entry): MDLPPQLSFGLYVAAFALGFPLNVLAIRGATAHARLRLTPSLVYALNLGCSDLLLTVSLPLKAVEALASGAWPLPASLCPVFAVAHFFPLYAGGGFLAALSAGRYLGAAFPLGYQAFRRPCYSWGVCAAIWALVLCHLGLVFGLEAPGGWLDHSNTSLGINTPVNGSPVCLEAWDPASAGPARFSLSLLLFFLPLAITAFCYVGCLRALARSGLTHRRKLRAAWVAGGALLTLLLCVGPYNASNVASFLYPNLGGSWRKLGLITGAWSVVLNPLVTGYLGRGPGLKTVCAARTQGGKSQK

SMILES	Emax [1]	EC50 [6]	Ki [5]	also measured
N#CCc1ccccc1C#Cc1ccc(CCC(=O)O)cc1	95%			
Cc1cc(OCCOCCNc2ccc([N+](=O)[O-])c3nonc23)ccc1-c1cccc(COc2ccc(CCC(=O)O)c(F)c2)c1				EC50 [2]: 187 nM; Kd [3]: 7.4 nM; Kd [4]: 4 nM
Cc1ccccc1-c1cccc(CNc2ccc(CCC(=O)O)cc2)c1	114%			
CCCCCCCCCCCC(=O)O [DODECANOATE]	130%	7940 nM		pKb [5]: 4.46; EC50 [7]: 759 nM; Emax [8]: 116%
O=C(O)CCc1ccc(C#Cc2cccc(OCCOCCNc3ccc([N+](=O)[O-])c4nonc34)c2)cc1F				EC50 [2]: > 1000 nM
O=C(O)CCc1ccc(OCc2ccccc2)cc1 [BENZYLOXYPHENYLPROPANOIC ACID]	90%		13800 nM	

The next lines start with results.

Emax [1]	EC50 [6]	Ki [5]	SMILES	also measured
95%	55 nM	69.2 nM	Cc1cc(Oc2ncc(C(F)(F)F)cc2Cl)ccc1CC1SC(=O)NC1=O (stereo not drawn)	
89%			Cc1cc(OCCCS(C)(=O)=O)cc(C)c1-c1cccc(COc2ccc3c(c2)OC[C@H]3CC(=O)O)c1	Emax [8]: 108%
86%		219 nM	O=C(O)CCc1ccc(NCc2cccc(Oc3ccccc3)c2)cc1 [GW9508]	
100%	67.6 nM	631 nM	Cc1ccccc1C#Cc1ccc(CCC(=O)O)cc1	
